In publication PMC3057505 (Journal of medicinal chemistry, 2010):
“Also recorded” adds a separate entry of the source.

Key:
[1] = system: Aβ plaques in human AD brain sections; assay: Fluorescence staining of human AD brain sections; type: binding; conditions: 50 μM, 30 min, 9:1 PBS:EtOH, frozen sections 10 μm
Outline: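 Frozen 10 μm sections of human AD brain and age-matched control brain. Stained 30 min with 50 μM test compound in 9:1 PBS/EtOH, made by diluting a DMSO stock to 0.50 mM in EtOH and then into PBS/EtOH. Washed in turn with 75% aqueous EtOH, 95% EtOH and xylene. Plaque staining was read by fluorescence microscopy.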

[2] = DPPH free radical scavenging assay; type: physicochemical; conditions: for DPPH free radical scavenging activity relative to quercetin: vs quercetin IC50 = 1.3 ± 1.1 μM; for fold less potent than quercetin in DPPH free radical scavenging: p < 0.05 vs quercetin
Aβ plaques [3] = assay: In vivo BBB delivery to Aβ plaque-bearing PDAPP mouse brain; parameters: species or system PDAPP transgenic mice; conditions: single 50 mg/kg IP, ten-month-old PDAPP mice, sacrificed 48 h after injection
Outline: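 Ten-month-old PDAPP transgenic mice received a single ip dose of 50 mg/kg test compound, with vehicle-only controls (10% DMSO/PBS). At 48 h they were killed by transcardial perfusion with 4% PFA in PBS. Brains were cryoprotected, frozen, sectioned, postfixed 5 min in 4% PFA, washed in PBS and mounted. Plaque fluorescence was imaged in hippocampal CA1 and dentate gyrus at 10× and 40×.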

[4] = biological target: aggregated amyloid peptide Aβ1-40 (Homo sapiens, UniProt P05067); assay: In vitro Aβ1-40 binding affinity by fluorescence titration; conditions: for decrease in Aβ binding affinity: compared to 4; for fold weaker Aβ binding affinity compared to 4: ratio of Kd vs compound 4
Aβ plaques [5] = type: binding, APP/PS1 transgenic mouse
Outline: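 Brains from 11-month-old APP/PS1 mice (Tg2576 APP Swedish × M146L PS1 line) were perfused with 4% paraformaldehyde, cryoprotected in 20% sucrose and cut into 10 μm frozen sections, three per dilution point. Sections were stained 30 min with 50 μM test compound in 9:1 PBS/EtOH, then washed in 75% EtOH, 95% EtOH and xylene. S/N was taken as plaque fluorescence over background tissue.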

Aβ plaques [6] = conditions: APP or APP/PS1 mice; cited from earlier work

aggregated amyloid peptide Aβ1-40, sequence (P05067 672-711 limits assumed): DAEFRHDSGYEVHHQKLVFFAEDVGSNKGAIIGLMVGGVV

SMILES: Oc1ccc(/C=C/c2ccc(/C=C/c3ccc(O)cc3)cc2)cc1 [Compound 4, (E,E)-1,4-bis(4-hydroxystyryl)benzene]
- staining of Aβ plaques in human AD brain sections [1]: bind specifically to Aβ plaques in human brain sections
- DPPH free radical scavenging activity relative to quercetin [2]: no less effective than quercetin
- BBB crossing and Aβ plaque binding in vivo (Aβ plaques [3]; 50 mg/kg): crossed the BBB and bound to Aβ plaques in vivo; also recorded: crossed the blood-brain-barrier and bound to Aβ plaques in vivo

SMILES: Oc1ccc(/C=C/c2cccc(/C=C/c3ccc(O)cc3)c2)cc1 [Compound 6, (E,E)-1,3-bis(4-hydroxystyryl)benzene]
- decrease in Aβ binding affinity [4]: two order of magnitude decrease
- DPPH free radical scavenging activity relative to quercetin [2]: no less effective than quercetin

SMILES: Oc1ccc(/C=C/c2ccccc2/C=C/c2ccc(O)cc2)cc1 [Compound 7, (E,E)-1,2-bis(4-hydroxystyryl)benzene]
- decrease in Aβ binding affinity [4]: two order of magnitude decrease
- fold less potent than quercetin in DPPH free radical scavenging [2]: 3 to 7 fold

SMILES: Oc1cccc(/C=C/c2ccc(/C=C/c3cccc(O)c3)cc2)c1 [Compound 8, (E,E)-1,4-bis(3-hydroxystyryl)benzene]
- staining of Aβ plaques in human AD brain sections [1]: bind specifically to Aβ plaques in human brain sections
- BBB crossing and Aβ plaque binding in vivo (Aβ plaques [3]; 50 mg/kg): crossed the BBB and bound to Aβ plaques in vivo; also recorded: crossed the blood-brain-barrier and bound to Aβ plaques in vivo

SMILES: Oc1ccccc1/C=C/c1ccc(/C=C/c2ccccc2O)cc1 [Compound 9, (E,E)-1,4-bis(2-hydroxystyryl)benzene]
- fold weaker Aβ binding affinity compared to 4 [4]: 84 fold
- Aβ binding specificity (Aβ plaques [5]; APP/PS1 mouse brain sections): good binding specificity
- fold less potent than quercetin in DPPH free radical scavenging [2]: 3 to 7 fold

SMILES: Oc1cc(O)cc(/C=C/c2ccc(/C=C/c3cc(O)cc(O)c3)cc2)c1 [Compound 10, (E,E)-1,4-bis(3,5-dihydroxystyryl)benzene]
- staining of Aβ plaques in human AD brain sections [1]: bind specifically to Aβ plaques in human brain sections
- fold weaker Aβ binding affinity compared to 4 [4]: 17 to 27 fold
- fold less potent than quercetin in DPPH free radical scavenging [2]: 3 to 7 fold
- BBB crossing and Aβ plaque binding in vivo (Aβ plaques [3]): crossed the BBB and bound to Aβ plaques in vivo

SMILES: Oc1ccc(/C=C/c2ccc(/C=C/c3ccccc3)cc2)cc1 [Compound 11, (E,E)-1-styryl-4-(4-hydroxystyryl)benzene]
- fold weaker Aβ binding affinity compared to 4 [4]: 16 fold

SMILES: Oc1ccc(/C=C/c2ccc(/C=C/c3cccc(O)c3)cc2)cc1 [Compound 12, (E,E)-1-(4-hydroxystyryl)-4-(3-hydroxystyryl)benzene]
- fold weaker Aβ binding affinity compared to 4 [4]: 370 fold
- fold weaker Aβ binding affinity compared to 8 ([4]; ratio of Kd vs compound 8): 660 fold
- DPPH free radical scavenging activity relative to quercetin [2]: no less effective than quercetin

SMILES: Oc1ccc(/C=C/c2ccc(/C=C/c3ccc(O)c(O)c3)cc2)cc1 [Compound 13, (E,E)-1-(4-hydroxystyryl)-4-(3,4-dihydroxystyryl)benzene]
- fold weaker Aβ binding affinity compared to 4 [4]: 17 to 27 fold

SMILES: Oc1ccc(/C=C/c2ccc(/C=C/c3cc(O)cc(O)c3)cc2)cc1 [Compound 14, (E,E)-1-(4-hydroxystyryl)-4-(3,5-dihydroxystyryl)benzene]
- fold weaker Aβ binding affinity compared to 4 [4]: 17 to 27 fold
- fold less potent than quercetin in DPPH free radical scavenging [2]: 3 to 7 fold

SMILES: Oc1cccc(/C=C/c2ccc(/C=C/c3ccc(O)c(O)c3)cc2)c1 [Compound 15, (E,E)-1-(3-hydroxystyryl)-4-(3,4-dihydroxystyryl)benzene]
- fold less potent than quercetin in DPPH free radical scavenging [2]: 3 to 7 fold

SMILES: Oc1ccc(/C=C/c2ccc(O)cc2)cc1 [Compound 16]
- decrease in Aβ binding affinity [4]: three orders of magnitude weaker
- DPPH free radical scavenging activity relative to quercetin [2]: no less effective than quercetin

SMILES: Oc1ccc(C#Cc2ccc(C#Cc3ccc(O)cc3)cc2)cc1 [Compound 17]
- fold weaker Aβ binding affinity compared to 4 [4]: 6 fold
- fold loss in specificity compared to 4 (Aβ plaques [5]; ratio of S/N vs compound 4): 2.4 fold

SMILES: O=C(O)c1cc(/C=C/c2ccc(/C=C/c3ccc(O)c(C(=O)O)c3)cc2)ccc1O [Compound X-34]
- BBB penetration and binding to Aβ plaques (Aβ plaques [6]): penetrate the blood – brain barrier (BBB) and bind to Aβ plaques

SMILES: O=C(O)c1cc(/C=C/c2ccc(/C=C/c3ccc(O)c(C(=O)O)c3)c(F)c2)ccc1O [FSB]
- BBB penetration and binding to Aβ plaques (Aβ plaques [6]): penetrate the blood – brain barrier (BBB) and bind to Aβ plaques
